According to publication PMC8520056 (Asian Journal of Pharmaceutical Sciences, 2021):
In brackets after ≈: the same amount, converted by molar mass.

Columns and labels:
[1] = In vivo pharmacokinetic study after oral administration; parameters: species or system Sprague-Dawley rats; settings: male, Sprague-Dawley, rat, plasma, 40 mg/kg
Dissolution study = format: physicochemical; settings: different pH media, 150 mg AG in 1000 ml, 75 rpm, 37 °C, up to 60 min
Summary of the method: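 USP-type paddle method (Ch.P 2015 Apparatus II) at 75 rpm and 37 ± 0.5 °C. Medium was 1000 ml of distilled water, 0.1 mol/l HCl, pH 6.8 phosphate buffer or 1% SDS. Pure compound or formulations were added at 150 mg compound-equivalent. Aliquots were drawn at 5, 10, 15, 20, 30, 45 and 60 min and replaced with fresh medium. Samples were filtered through 0.45 µm and assayed by HPLC.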

[2] = Physiologically based absorption modeling; parameters: species or system rat
[3] = Transwell transport study in MDCK-MDR1 monolayer; format: in vitro ADME, canine; settings: dog
Summary of the method: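 MDCK-MDR1 cells were seeded at 5 × 10^5 cells/well on 0.4 µm polycarbonate inserts and cultured 7 d; medium was changed every other day, then daily after day 4. Only monolayers with TEER above 140 ohms were used. Monolayers were equilibrated 30 min in HBSS at 37 °C. […] Receiver samples were taken at 15–120 min for HPLC. Papp = (ΔR/Δt)/(S·C0), with S 4.71 cm2; the efflux ratio was calculated from Papp.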

[4] = Saturated solubility of AG-CDs binary formulations; format: physicochemical; settings: distilled water
Summary of the method: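 Binary complexes were made by grinding. γ-CD was dissolved in distilled water, compound added at 1:1 or 1:2 molar ratio, and the mix ground 2 h to a paste. The paste was dried at 50 °C under vacuum, pulverised and passed through an 80-mesh sieve.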

[5] = cited from earlier work
MDCK-MDR1 cells = test: Cellular uptake of AG with P-gp inhibitors; format: cell-based, canine; settings: 100 µM AG, 200 µM γ-CD, 1% P-gp inhibitor, 37 °C, 90 min
Summary of the method: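 MDCK-MDR1 cells were grown in DMEM with 10% heat-inactivated FBS and 1% penicillin/streptomycin at 37 °C, 5% CO2. Cells were seeded at 5 × 10^5 cells/well and left to adhere overnight. At 80% confluence they were exposed for 90 min at 37 °C to 100 µM test compound, with or without 200 µM γ-CD plus 1% Tween 80, TPGS, P407 or Cremophor EL. Cells were washed three times in ice-cold PBS, lysed in 1% Triton X-100, and intracellular compound was measured by HPLC. […] Triplicates, mean ± SD.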

[6] = three-compartment model fitted to 5 mg/kg i.v. data of ref 35

C=C1CC[C@@H]2[C@](C)(CO)[C@H](O)CC[C@@]2(C)[C@@H]1C/C=C1/C(=O)OC[C@H]1O [AG, Andrographolide]
AUC(0-inf) [1]: 426 ± 76.8 ng·h/mL
AUC(0-t) [1]: 351 ± 56.5 ng·h/mL
Cmax [1]: 57.8 ± 14.8 ng/mL
Tmax [1]: 1.33 ± 0.52 h
half-life [1]: 9.72 ± 1.38 h
k el [1]: 2e-05 s⁻¹
AG released (dissolution) (Dissolution study): 17%
Dissolution rate (constant) ([2]; fitted to dissolution test result, pH 6.8 PBS): 148 µL/min/mg
Central (compartment volume) [2, 6]: 1460 mL
K10 [2, 6]: 0.7518 h⁻¹
K12 [2, 6]: 1.29 h⁻¹
K13 [2, 6]: 4.5125 h⁻¹
K21 [2, 6]: 0.27 h⁻¹
K31 [2, 6]: 7.0938 h⁻¹
Periperal_2 (compartment volume) [2, 6]: 1000 mL
Peripheral_1 (compartment volume) [2, 6]: 6000 mL
Papp A→B at 120 min, 20 µM [3]: 0.47 ± 0.04 ×10⁻⁶ cm/s
Papp B→A at 120 min, 20 µM [3]: 4.9 ± 0.05 ×10⁻⁶ cm/s
efflux ratio at 120 min, 20 µM [3]: 10.4
solubility [4]: 74.6 µg/mL (≈ 213 µM)
Unbound fraction (plasma) [5]: 0.35

D-α-Tocopherol polyethylene glycol succinate [TPGS]
Cellular uptake of AG (MDCK-MDR1 cells): 1.04 nmol/mg protein
